The test system of assay [1] is Candida albicans. Briefly: Antifungal activity against Candida albicans NIH B311 at 100 ug/mL after 24 hrs by bioautography. The assay is classed as functional. Conditions: read-out: IZ. The gist of the method:
(§1)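 Bioautography at a test concentration of 100 µg/mL; activity recorded as zone of inhibition in mm. Media were yeast nitrogen broth for C. albicans and Mycophil broth for C. neoformans.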

In assay [2] the test system is Cryptococcus neoformans. Description: Antifungal activity against Cryptococcus neoformans ATCC 52657 after 48 hrs by twofold serial dilution method. The assay is classed as functional. As to conditions: ATCC 52657, 48 h. The gist of the method: (§2)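 Two-fold serial broth macrodilution. C. albicans was grown in yeast nitrogen broth and incubated 24 h; C. neoformans in Mycophil broth, 48 h; both at 37 °C. MIC taken as the lowest concentration visually inhibiting growth. Footnote notes one test sample was run in Eugon by a microplate method.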

Assay [3] has as its system Cryptococcus neoformans. Description: Antifungal activity against Cryptococcus neoformans ATCC 52657 at 100 ug/mL after 48 hrs by agar well diffusion method. Format: functional. Conditions: ATCC 52657, 48 h, read-out: IZ. A digest of the protocol: (§3)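 Agar well diffusion at a test concentration of 100 µg/mL; activity read as zone of inhibition diameter in mm. C. albicans was grown in yeast nitrogen broth, C. neoformans in Mycophil broth.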
In general terms: Agar diffusion results depend on both activity and mobility in agar.

Assay [4] relates to Candida albicans. Description: Antifungal activity against Candida albicans NIH B311 at 100 ug/mL after 24 hrs by agar well diffusion method. Format: functional. Conditions: read-out: IZ. A digest of the protocol:
as §3

Assay [5] concerns Candida albicans. Description: Antifungal activity against Candida albicans NIH B311 after 24 hrs by twofold serial dilution method. Format: functional. A digest of the protocol: as §2
Assay [6] deals with Cryptococcus neoformans. Description: Antifungal activity against Cryptococcus neoformans ATCC 52657 at 100 ug/mL after 48 hrs by bioautography. As to conditions: ATCC 52657, 48 h, read-out: IZ. The assay is classed as functional. A digest of the protocol:
as §1

The next assay concerns Escherichia coli. Briefly: Antibacterial activity against Escherichia coli ATCC 10536. Format: functional, organism-based. A digest of the protocol:
(§4)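 Colorimetric oxidation-reduction broth assay, with Alamar blue dye added as an indicator of the organism's metabolic activity; result expressed as MIC in µg/mL; streptomycin served as positive control.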

In a further assay the test system is Pseudomonas aeruginosa. Briefly: Antibacterial activity against Pseudomonas aeruginosa ATCC 15442. Format: functional, organism-based. The gist of the method: as §4
The test system of the next assay is Staphylococcus aureus. Description: Antibacterial activity against Staphylococcus aureus ATCC 6538. Format: functional, organism-based. A digest of the protocol: as §4
The next assay has as its system Bacillus subtilis. Description: Antibacterial activity against Bacillus subtilis ATCC 6333. The assay is classed as functional, organism-based. The gist of the method: as §4

In general, MIC refers to the lowest concentration that inhibits growth of the organism. Low values mean greater potency, high ones weaker potency.

The structures appear in SMILES notation. Values after ≈ are worked out from the molar mass of the structure shown. Active and inactive are the calls of the source. No cut-off for these calls is given here.

`O=C1c2ccccc2-c2nccc3ccnc1c23` [SAMPANGINE]: the zone of inhibition at 100 µg/mL with Candida albicans [1] stood at 10 mm; in the assay on Cryptococcus neoformans [3], 35 mm; in the assay on Candida albicans [4], 10 mm; with Cryptococcus neoformans [6], 35 mm. Also, the MIC came out at 0.2 µg/mL (≈ 0.861 µM) in the assay on Cryptococcus neoformans [2] and 3.12 µg/mL (≈ 13.4 µM) in the assay with Candida albicans [5].

For the molecule `O=C(O)[C@H]1O[C@@H](Oc2c3c4c(ccnc4c4ccccc24)C=CN3)[C@H](O)[C@@H](O)[C@@H]1O`, the outcome with Escherichia coli, with Pseudomonas aeruginosa, in the assay on Staphylococcus aureus and in the assay with Bacillus subtilis was inactive. The MIC in the assay with Cryptococcus neoformans [2] and against Candida albicans [5] was > 25 µg/mL each time. Besides, the results for the zone of inhibition at 100 µg/mL in the assay with Cryptococcus neoformans [3], in the assay on Candida albicans [4] and in the assay on Cryptococcus neoformans [6] were 26 mm, 6 mm and 35 mm, respectively.
